Test results taken from ChEMBL document CHEMBL1177890, “Synthesis and biological evaluation of new 2-chloro-3-((4-phenyl-1H-1,2,3-triazol-1-yl)methyl)quinoline derivatives via click chemistry approach” (2010).
Values after ≈ are worked out from the molar mass of the structure shown.

How the values were obtained:
Assay type in all cases: functional
[1] = tested on: Aspergillus niger; experiment: Antifungal activity against Aspergillus niger NCIM 545 after 48 hrs by agar cup plate method
Method in brief: (§1)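 Agar cup plate diffusion with compounds dissolved in DMSO. Bacteria (B. subtilis, E. coli) were grown on Mueller Hinton agar at 37 ± 0.5 °C. Fungi (C. albicans, A. niger) were grown on Czapek Dox medium at 28 ± 0.5 °C. Incubation was 48 h. The read-out was the diameter of the inhibition zone, averaged over three independent determinations.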

[2] = tested on: Candida albicans; experiment: Antifungal activity against Candida albicans MTCC 277 after 48 hrs by agar cup plate method; method in brief: as §1
[3] = tested on: Candida albicans; experiment: Antifungal activity against Candida albicans MTCC 277 after 24 to 72 hrs by cup plate method
Method in brief: (§2)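 MIC by cup plate method on Mueller Hinton agar plates containing compound at 0 (control), 1, 2, 3, 5, 10, 15, 20, 30 or 40 µg/mL. Plates were prepared per NCCLS M7-A5 and incubated at 37 °C. They were examined after 24 h and, where necessary, incubated further for 72 h. The MIC was taken as the lowest concentration giving inhibition.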

[4] = tested on: Bacillus subtilis; experiment: Antibacterial activity against Bacillus subtilis NCIM 2250 after 48 hrs by agar cup plate method; method in brief: as §1
[5] = tested on: Escherichia coli; experiment: Antibacterial activity against Escherichia coli ATCC 25922 after 48 hrs by agar cup plate method; method in brief: as §1
[6] = tested on: Aspergillus niger; experiment: Antifungal activity against Aspergillus niger NCIM 545 after 24 to 72 hrs by cup plate method; method in brief: as §2
[7] = tested on: Escherichia coli; experiment: Antibacterial activity against Escherichia coli ATCC 25922 after 24 to 72 hrs by cup plate method; method in brief: as §2
[8] = tested on: Bacillus subtilis; experiment: Antibacterial activity against Bacillus subtilis NCIM 2250 after 24 to 72 hrs by cup plate method; method in brief: as §2

Row | Structure (SMILES) | MIC [3] [µg/mL] | MIC [6] [µg/mL] | MIC [7] [µg/mL] | MIC [8] [µg/mL] | diameter of the inhibition zone (DIZ) [1] [mm] | diameter of the inhibition zone (DIZ) [2] [mm] | diameter of the inhibition zone (DIZ) [4] [mm] | diameter of the inhibition zone (DIZ) [5] [mm]
1 | Cc1ccc2nc(Cl)c(Cn3cc(-c4ccccc4)nn3)cc2c1 | 15 (≈ 44.8 µM) | 10 (≈ 29.9 µM) | 15 (≈ 44.8 µM) | 25 (≈ 74.7 µM) | 16.1 | 14.7 | 11.4 | 14
2 | CCc1cccc2cc(Cn3cc(-c4ccccc4)nn3)c(Cl)nc12 | 15 (≈ 43 µM) |  | 15 (≈ 43 µM) | 10 (≈ 28.7 µM) |  | 14 | 16.1 | 15.9
3 | COC1=CC(=O)C[C@@H](C)[C@]12Oc1c(Cl)c(OC)cc(OC)c1C2=O [GRISEOFULVIN] | 5 (≈ 14.2 µM) |  |  |  | 16.6 | 16.9 |  | 
4 | CN[C@@H]1[C@H](O[C@H]2[C@H](O[C@H]3[C@H](O)[C@@H](O)[C@H](N=C(N)N)[C@@H](O)[C@@H]3N=C(N)N)O[C@@H](C)[C@]2(O)C=O)O[C@@H](CO)[C@H](O)[C@H]1O [STREPTOMYCIN] |  | 5 (≈ 8.6 µM) | 5 (≈ 8.6 µM) | 5 (≈ 8.6 µM) |  |  | 16.5 | 16.1
5 | Cc1ccc2cc(Cn3cc(-c4ccccc4)nn3)c(Cl)nc2c1 | 10 (≈ 29.9 µM) |  | 15 (≈ 44.8 µM) | 10 (≈ 29.9 µM) |  | 16.4 | 16.6 | 14
6 | Cc1cccc2cc(Cn3cc(-c4ccccc4)nn3)c(Cl)nc12 | 25 (≈ 74.7 µM) | 20 (≈ 59.7 µM) | 20 (≈ 59.7 µM) | 20 (≈ 59.7 µM) | 12.7 | 13.4 | 12 | 12
7 | Clc1nc2ccccc2cc1Cn1cc(-c2ccccc2)nn1 | 15 (≈ 46.8 µM) | 20 (≈ 62.3 µM) | 15 (≈ 46.8 µM) | 15 (≈ 46.8 µM) | 10 | 16 | 13.5 | 12

Now from value to compound, other results behind:

Row | MIC [3] [µg/mL] | MIC [6] [µg/mL] | MIC [7] [µg/mL] | MIC [8] [µg/mL] | Structure (SMILES) | diameter of the inhibition zone (DIZ) [1] [mm] | diameter of the inhibition zone (DIZ) [2] [mm] | diameter of the inhibition zone (DIZ) [4] [mm] | diameter of the inhibition zone (DIZ) [5] [mm]
8 | 10 (≈ 27.4 µM) |  |  |  | CCOc1ccc2nc(Cl)c(Cn3cc(-c4ccccc4)nn3)cc2c1 | 12.8 | 16.5 |  | 
9 | 15 (≈ 42.8 µM) | 15 (≈ 42.8 µM) |  | 10 (≈ 28.5 µM) | COc1ccc2nc(Cl)c(Cn3cc(-c4ccccc4)nn3)cc2c1 | 16.3 | 15.7 | 16.7 | 
10 | 15 (≈ 42.8 µM) | 20 (≈ 57 µM) | 10 (≈ 28.5 µM) | 10 (≈ 28.5 µM) | COc1ccc2cc(Cn3cc(-c4ccccc4)nn3)c(Cl)nc2c1 |  | 14 | 16 | 16.4
